Results published in paper PMC5930004 (European journal of medicinal chemistry, 2018).
“Also recorded” adds a separate entry of the source.

Tests used:
[1] = target: T1, TOP1 (Homo sapiens, UniProt P11387); test: TOP1-mediated relaxation assay; type: biochemical; settings: 25 μM concentration
T1 sequence (P11387 1-765): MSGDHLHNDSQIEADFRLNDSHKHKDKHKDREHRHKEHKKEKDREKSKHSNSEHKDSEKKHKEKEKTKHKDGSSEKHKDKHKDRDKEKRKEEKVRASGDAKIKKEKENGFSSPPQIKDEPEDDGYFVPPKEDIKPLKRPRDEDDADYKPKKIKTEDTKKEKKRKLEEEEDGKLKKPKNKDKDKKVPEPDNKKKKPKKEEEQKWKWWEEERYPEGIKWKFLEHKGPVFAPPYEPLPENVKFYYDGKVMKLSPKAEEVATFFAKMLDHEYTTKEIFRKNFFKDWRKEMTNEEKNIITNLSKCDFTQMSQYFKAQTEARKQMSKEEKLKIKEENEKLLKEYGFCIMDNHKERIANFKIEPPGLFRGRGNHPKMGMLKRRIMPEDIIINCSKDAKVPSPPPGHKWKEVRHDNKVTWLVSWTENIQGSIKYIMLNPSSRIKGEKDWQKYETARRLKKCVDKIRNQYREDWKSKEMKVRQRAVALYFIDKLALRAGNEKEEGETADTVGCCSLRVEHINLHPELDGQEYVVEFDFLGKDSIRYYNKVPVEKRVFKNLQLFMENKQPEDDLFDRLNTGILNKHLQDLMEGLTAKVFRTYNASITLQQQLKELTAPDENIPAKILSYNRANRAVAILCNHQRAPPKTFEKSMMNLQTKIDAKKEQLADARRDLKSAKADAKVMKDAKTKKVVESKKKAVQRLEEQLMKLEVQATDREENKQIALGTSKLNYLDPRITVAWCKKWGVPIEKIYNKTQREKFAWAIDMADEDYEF

[2] = target: recombinant TDP1 (Homo sapiens, UniProt Q9NUW8); test: Recombinant TDP1 assay; type: biochemical; settings: highest concentration tested 111 μM
Chain of recombinant TDP1 (Q9NUW8 whole entry, species assumed): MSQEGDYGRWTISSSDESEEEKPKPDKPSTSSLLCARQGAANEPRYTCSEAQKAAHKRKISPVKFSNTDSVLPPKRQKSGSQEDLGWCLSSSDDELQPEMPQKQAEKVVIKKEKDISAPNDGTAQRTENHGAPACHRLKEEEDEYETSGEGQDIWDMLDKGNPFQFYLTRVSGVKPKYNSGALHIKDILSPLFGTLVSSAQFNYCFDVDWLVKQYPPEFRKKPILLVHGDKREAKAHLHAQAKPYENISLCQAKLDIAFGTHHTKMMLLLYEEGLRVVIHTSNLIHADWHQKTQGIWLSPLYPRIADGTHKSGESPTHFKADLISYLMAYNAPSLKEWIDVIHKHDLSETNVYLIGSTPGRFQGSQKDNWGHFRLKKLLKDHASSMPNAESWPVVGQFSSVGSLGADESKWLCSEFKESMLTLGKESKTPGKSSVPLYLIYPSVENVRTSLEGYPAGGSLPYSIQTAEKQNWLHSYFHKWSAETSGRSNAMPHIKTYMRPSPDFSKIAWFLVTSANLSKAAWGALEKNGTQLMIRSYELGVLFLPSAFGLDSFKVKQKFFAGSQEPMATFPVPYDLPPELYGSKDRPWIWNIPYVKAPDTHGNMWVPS
Outline: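 Test compound was run as six or eight three-fold dilutions from 111 μM down to 0.46 μM or 0.051 μM against recombinant TDP1. Reactions were stopped with 1 volume of gel loading buffer (99.5% formamide, 5 mM EDTA, xylene cyanol, bromophenol blue) and resolved by 16% denaturing PAGE. Dried gels were phosphorimaged and quantified by densitometry.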

[3] = system: TOP2; test: TOP2-mediated relaxation assay; type: biochemical; settings: 25 μM concentration
[4] = target: T1, TOP1; test: TOP1-mediated DNA cleavage assay; type: biochemical; settings: up to 100 μM
[5] = target: T2, recombinant human TDP2 (Homo sapiens, UniProt O95551); test: Recombinant TDP2 assay; type: biochemical; settings: inactive, i.e. IC50 >111 μM
T2 sequence (O95551 1-362): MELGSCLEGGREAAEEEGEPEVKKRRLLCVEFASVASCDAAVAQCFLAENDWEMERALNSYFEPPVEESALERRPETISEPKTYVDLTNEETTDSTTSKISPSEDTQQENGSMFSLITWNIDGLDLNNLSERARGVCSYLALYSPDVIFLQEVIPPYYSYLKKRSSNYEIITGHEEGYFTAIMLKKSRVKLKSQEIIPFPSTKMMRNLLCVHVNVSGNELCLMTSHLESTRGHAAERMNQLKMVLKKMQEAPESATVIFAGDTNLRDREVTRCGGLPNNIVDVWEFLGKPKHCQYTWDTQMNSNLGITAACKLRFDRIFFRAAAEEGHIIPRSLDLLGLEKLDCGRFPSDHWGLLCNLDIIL

[6] = target: TOP2-DNA covalent cleavage complexes (TOP2cc) in CCRF-CEM cells (Homo sapiens, UniProt P11388); test: In vivo complex of enzyme; type: cell-based; settings: 2 h treatment, up to 50 μM
Chain of TOP2-DNA covalent cleavage complexes (TOP2cc) in CCRF-CEM cells (P11388 whole entry, one chain of several): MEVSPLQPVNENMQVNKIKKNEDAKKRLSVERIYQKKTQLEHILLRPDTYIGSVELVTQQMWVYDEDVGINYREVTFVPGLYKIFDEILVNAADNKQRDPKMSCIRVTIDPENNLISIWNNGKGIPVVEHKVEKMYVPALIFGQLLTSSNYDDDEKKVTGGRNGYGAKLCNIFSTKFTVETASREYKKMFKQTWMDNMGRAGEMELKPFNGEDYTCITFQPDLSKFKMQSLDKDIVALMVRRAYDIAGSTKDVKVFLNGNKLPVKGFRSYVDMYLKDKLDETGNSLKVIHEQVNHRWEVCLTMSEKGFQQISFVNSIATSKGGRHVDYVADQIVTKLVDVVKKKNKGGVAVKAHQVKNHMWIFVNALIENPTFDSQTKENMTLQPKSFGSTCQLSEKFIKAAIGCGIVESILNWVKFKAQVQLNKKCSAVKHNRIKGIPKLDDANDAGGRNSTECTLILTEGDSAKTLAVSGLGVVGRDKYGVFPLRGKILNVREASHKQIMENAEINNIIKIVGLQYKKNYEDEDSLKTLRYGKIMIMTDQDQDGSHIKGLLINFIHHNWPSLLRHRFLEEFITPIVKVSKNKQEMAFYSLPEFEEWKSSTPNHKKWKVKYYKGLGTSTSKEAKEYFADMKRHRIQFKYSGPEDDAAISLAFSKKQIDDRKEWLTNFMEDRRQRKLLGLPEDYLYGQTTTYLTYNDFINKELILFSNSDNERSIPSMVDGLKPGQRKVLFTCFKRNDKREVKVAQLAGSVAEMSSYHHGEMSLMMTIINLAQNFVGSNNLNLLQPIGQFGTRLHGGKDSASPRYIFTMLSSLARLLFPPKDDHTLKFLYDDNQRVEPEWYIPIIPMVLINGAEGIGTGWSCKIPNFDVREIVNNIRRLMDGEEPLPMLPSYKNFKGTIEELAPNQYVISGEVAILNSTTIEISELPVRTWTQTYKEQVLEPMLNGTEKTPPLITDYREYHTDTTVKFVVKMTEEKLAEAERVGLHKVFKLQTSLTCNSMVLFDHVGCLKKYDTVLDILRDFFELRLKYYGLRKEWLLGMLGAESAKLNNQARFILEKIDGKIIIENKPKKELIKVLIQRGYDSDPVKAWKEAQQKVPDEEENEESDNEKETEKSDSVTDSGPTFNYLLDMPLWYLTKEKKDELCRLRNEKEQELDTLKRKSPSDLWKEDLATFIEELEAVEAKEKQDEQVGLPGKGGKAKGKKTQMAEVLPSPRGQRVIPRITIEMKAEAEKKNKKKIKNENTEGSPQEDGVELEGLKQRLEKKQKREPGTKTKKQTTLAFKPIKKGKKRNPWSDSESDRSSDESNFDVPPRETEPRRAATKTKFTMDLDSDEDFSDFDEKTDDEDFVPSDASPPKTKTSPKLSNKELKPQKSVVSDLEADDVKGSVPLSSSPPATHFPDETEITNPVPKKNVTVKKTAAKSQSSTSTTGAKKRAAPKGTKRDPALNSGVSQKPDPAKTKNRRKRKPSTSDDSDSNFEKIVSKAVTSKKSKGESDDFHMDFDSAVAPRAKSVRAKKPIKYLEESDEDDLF
Outline: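 CCRF-CEM cells (60 × 10^5) exposed to test compound for 2 h, then lysed with 1% Sarkosyl. DNA was isolated, and TOP2–DNA covalent complexes were detected by Western slot blot using a mouse anti-human TOP2α antibody.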

Structure (SMILES)	TOP1 relaxing activity inhibition (in words) [1]	TDP1 inhibition (in words) [2]	TOP2 relaxing activity inhibition (in words) [3]	TDP2 inhibitory activity (in words) [5]	other results
CCOC(=O)c1noc2c1C(=O)c1ncccc1C2=O [Compound 73, Ethyl 4,9-dioxo-4,9-dihydroisoxazolo[5,4-g]quinoline-3-carboxylate]	do not have inhibitory potency; also recorded: no activity	no activity	do not have inhibitory potency; also recorded: no activity	–	TOP1-mediated DNA cleavage, formation of covalent TOP1-DNA complex (in words) [4]: do not have inhibitory potency
Cc1oc2c(c1C(=O)Oc1ccc(C(=O)c3ccccc3)cc1)C(=O)c1ncccc1C2=O [Compound 46, 4-Benzoylphenyl 2-methyl-4,9-dioxo-4,9-dihydrofuro[2,3-g]quinoline-3-carboxylate]	–	–	–	inactive	–
CCOC(=O)c1noc2c1C(=O)c1cccnc1C2=O [Compound 74, Ethyl 4,9-dioxo-4,9-dihydroisoxazolo[4,5-g]quinoline-3-carboxylate]	do not have inhibitory potency; also recorded: no activity	no activity	do not have inhibitory potency; also recorded: no activity	–	TOP1-mediated DNA cleavage, formation of covalent TOP1-DNA complex (in words) [4]: do not have inhibitory potency; Induction of TOP2cc formation (ICE assay, in words) [6]: unable to induce the formation of TOP2cc
CCOC(=O)c1n[nH]c2c1C(=O)c1ncccc1C2=O [Compound 75, Ethyl 4,9-dioxo-4,9-dihydro-1H-pyrazolo[3,4-g]quinoline-3-carboxylate]	–	–	–	inactive	–
Cc1oc2c(c1C(=O)Oc1ccc3c(c1)OCO3)C(=O)c1ncccc1C2=O [Compound 49, Benzo[d][1,3]dioxol-5-yl 2-methyl-4,9-dioxo-4,9-dihydrofuro[2,3-g]quinoline-3-carboxylate]	–	–	–	inactive	–
CCOC(=O)c1c2c(n(C)c1C)C(=O)c1ncccc1C2=O [Compound 72, ethyl 1,2-dimethyl-4,9-dioxo-4,9-dihydro-1H-pyrrolo[3,2-g]quinoline-3-carboxylate]	–	–	–	inactive	–
CCOC(=O)c1c(C)[nH]c2c1C(=O)c1cccnc1C2=O [Compound 70, ethyl 2-methyl-4,9-dioxo-4,9-dihydro-1H-pyrrolo[3,2-g]quinoline-3-carboxylate]	–	–	–	inactive	–
CCOC(=O)c1c(C)oc2c1C(=O)c1ncccc1C2=O [Compound 1, Ethyl 2-methyl-4,9-dioxo-4,9-dihydrofuro[2,3-g]quinoline-3-carboxylate]	did not inhibit	did not inhibit	did not inhibit	–	–
CCOC(=O)c1n[nH]c2c1C(=O)c1cccnc1C2=O [Compound 76, Ethyl 4,9-dioxo-4,9-dihydro-1H-pyrazolo[4,3-g]quinoline-3-carboxylate]	–	–	–	inactive	–
Cc1oc2c(c1C(=O)Oc1ccc3ccccc3c1)C(=O)c1ncccc1C2=O [Compound 40, 2-Naphthalenyl 2-methyl-4,9-dioxo-4,9-dihydrofuro[2,3-g]quinoline-3-carboxylate]	–	–	–	inactive	–
